In PMC6910256 (Journal of photochemistry and photobiology. A, Chemistry, 2019):
Where two headings read alike, the source gives them in different places.

What was measured:
[1] = molecular target: T1, GST-DUSP5 (full length DUSP5, pERK substrate) (Homo sapiens, UniProt Q16690); assay: In vitro ERK dephosphorylation Western blot assay; format: biochemical; conditions: non-cell based western blot
T1 sequence (Q16690 1-384): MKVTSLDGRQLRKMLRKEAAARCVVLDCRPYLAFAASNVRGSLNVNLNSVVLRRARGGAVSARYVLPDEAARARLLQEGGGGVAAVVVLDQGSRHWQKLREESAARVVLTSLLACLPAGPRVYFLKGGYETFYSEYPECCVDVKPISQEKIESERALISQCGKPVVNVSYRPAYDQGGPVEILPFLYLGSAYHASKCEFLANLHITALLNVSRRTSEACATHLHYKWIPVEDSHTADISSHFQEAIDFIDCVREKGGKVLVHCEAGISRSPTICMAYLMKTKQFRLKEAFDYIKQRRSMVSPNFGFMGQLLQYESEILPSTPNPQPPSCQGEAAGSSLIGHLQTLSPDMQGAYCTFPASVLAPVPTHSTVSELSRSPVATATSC

DUSP5 PD [2] = molecular target: T2, DUSP5 PD (Homo sapiens, UniProt Q16690); assay: Reaction progress curve analysis of irreversible DUSP5 PD inactivation; format: biochemical
T2 sequence (Q16690 178-319 limits assumed): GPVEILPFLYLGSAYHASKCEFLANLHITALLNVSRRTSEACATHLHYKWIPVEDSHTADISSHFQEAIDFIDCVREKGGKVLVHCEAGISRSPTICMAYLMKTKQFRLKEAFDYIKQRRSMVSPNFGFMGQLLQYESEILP

DUSP5 PD [3] = molecular target: T2, DUSP5 PD; assay: Spectral analysis of other xanthene dyes binding to DUSP5 PD protein; conditions: 4 μM compound, 4 μM protein
Procedure, shortened: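 Each test compound at 4 μM in assay buffer, without or with 1 mM DTT, in 2 mL quartz cuvettes. Absorbance was scanned at 1 nm intervals from 400 to 600 nm. DUSP5 PD was then added to a final 4 μM and the sample rescanned. Blanks were buffer with or without DTT, plus buffer with 4 μM protein. Spectra without protein were subtracted from spectra with protein to give difference spectra.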

Nephelometry = format: physicochemical; conditions: assay buffer pH 7.5 without vs with 1 mM DTT
Procedure, shortened: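 Aggregation was tested in 96-well plates using substrate-free assay buffer at pH 7.5, without or with 1 mM DTT. Serially diluted compound was added to give final concentrations of 1–100 μM or 1–300 μM, depending on compound.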

GST-DUSP5 = molecular target: T3, GST-DUSP5 (Homo sapiens, UniProt Q16690); assay: Prestwick drug library pNPP enzyme assay screen; format: biochemical; conditions: 50 μM drug, 5 mM pNPP
T3 sequence (Q16690 178-319 limits assumed): T2 sequence (Q16690 178-319 limits assumed)

DUSP5 PD [4] = molecular target: T2, DUSP5 PD; assay: Incandescent bulb kinetic studies, noncompetitive inhibition models; format: biochemical
Procedure, shortened: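 DUSP5 PD (final 1 μM) in 100 mM Tris pH 7.5, 100 mM NaCl, 5 mM MgCl2, 1 mM DTT, precooled to 4°C. Incubated in glass tubes with test compound (1 mM aqueous stock, light-protected), either light-limited or under incandescent illumination. Substrate was 3, 9 or 27 mM pNPP, with pNPP-only background subtraction. Initial velocities came from linear fits of p-nitrophenolate (ε 18,000). Fits were global noncompetitive models: a single Ki (equation 6), or slope Kis and intercept Kii (equation 7).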

DUSP5 PD [5] = molecular target: T2, DUSP5 PD; assay: Binding of rose bengal to DUSP5 PD by UV-Vis spectral titration; conditions: read-out: Kd for binding to DUSP5; as printed in abstract/highlights
Procedure, shortened: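 Final protein was 0, 1.0, 2.0 and 3.0 μM with 1.08 μM compound, or 0–2.5 μM in 0.5 μM steps with 3.25 or 6.5 μM compound. Absorbance differences were fitted hyperbolically (equation 8) against total protein to obtain Absmax. Fractional absorbance was plotted versus total protein.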

DUSP5 PD [6] = molecular target: T2, DUSP5 PD; assay: LED illumination kinetic studies; format: biochemical; conditions: 555 nm LED, 30 min, 825 lux
Procedure, shortened: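 Samples of 4 mL containing 1 μM DUSP5 PD and 0, 1, 2 or 3.5 μM test compound were prepared at 20°C under <1 lux. They were then treated for 30 min, illuminated or light-shielded. Aliquots of 190 μL were started with pNPP (final 0, 3, 9, 27 mM), four replicates each, plated under <1 lux. A405 was read every 30 s for 10 min at 25°C. Initial velocities were globally fitted to the noncompetitive models (equations 6, 7).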

DUSP5 PD [7] = molecular target: T2, DUSP5 PD; assay: Headspace gas sparging kinetic studies; format: biochemical; conditions: 1 μM rose bengal, illuminated 15 min
Procedure, shortened: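 Borosilicate tubes held 4 mL assay buffer with 1 μM DUSP5 PD, without or with 1 μM test compound. They were prepared shielded from light, stoppered and kept on ice. Ultrapure air, nitrogen or oxygen was passed through the headspace at 2.5 L/min by needle. Controls: enzyme without compound under room air. After illumination, pNPP hydrolysis was read at 405 nm every 30 s for 10 min at 25°C in 96-well plates, background-subtracted and converted to p-nitrophenolate.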

DUSP5 PD [8] = molecular target: T2, DUSP5 PD; assay: DUSP5 phosphatase domain pNPP assay, IC50 from initial velocities; format: biochemical
Procedure, shortened: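 Recombinant DUSP5 phosphatase domain in 100 mM Tris, 100 mM NaCl, 5 mM MgCl2, pH 7.5, without or with 1 mM DTT, using 5 mM pNPP (near Km). Compound was serially diluted and enzyme added from a 25 μM stock. After 0, 30 or 60 min dark incubation, A405 was read every 30 s for 10 min at 25°C. Blank-subtracted slopes were normalised to vehicle controls and fitted to equation 2. Three or four trials of triplicate wells.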

DUSP5 PD [9] = molecular target: T2, DUSP5 PD; assay: Steady-state competitive inhibition kinetics; format: biochemical; conditions: vs pNPP
Procedure, shortened: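 Initial DUSP5 PD velocities were measured across 3–81 mM pNPP and 0–30 μM test compound, in assay buffer with 1 mM DTT. The data were fitted globally to a steady-state competitive inhibition model (equation 5), giving Vmax, Km and Ki ± SE.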

[10] = with 1 mM DTT, summary of data sets (Table 2)
[11] = without DTT, fit of kobs replot to equation 4 (Fig. 5c/6c)
[12] = without DTT, summary of data sets (Table 2)

O=C([O-])c1ccccc1-c1c2cc(Br)c(=O)cc-2oc2[c]([Hg+])c([O-])c(Br)cc12.[Na+].[Na+].[OH-] [Merbromin, 2’,7’-dibromo-5’-[hydroxy-mercurio]-fluorescein]
rank in secondary assay of pERK dephosphorylation among 8 screen hits [1]: most potent inhibitor
Inhibitor mechanism (irreversible inactivation) (DUSP5 PD [2]; with 1 mM DTT): single-step
kinact/KI (slope of linear fit) (DUSP5 PD [2]; with 1 mM DTT, fit shown in Fig. 5c/6c): 6.0 M⁻¹ s⁻¹
kinact/KI (DUSP5 PD [2]; [10]): 6.22 ± 0.74 M⁻¹ s⁻¹
kinact/KI (slope from the data fit) (DUSP5 PD [2]; with DTT, Fig. 5c): 6.0 M⁻¹
fold decrease of kinact/KI in the presence of DTT (DUSP5 PD [2]; with vs without DTT): 7.6 fold
Inhibitor mechanism (irreversible inactivation) (DUSP5 PD [2]; without DTT): two-step
Ki (DUSP5 PD [2]; [11]): 33 µM
kinact (DUSP5 PD [2]; [11]): 0.0014 s⁻¹
kinact/KI (DUSP5 PD [2]; without DTT, fit shown in Fig. 5c/6c): 42.4 M⁻¹ s⁻¹
kinact/KI (DUSP5 PD [2]; [12]): 47.08 ± 4.66 M⁻¹ s⁻¹
kinact/KI (DUSP5 PD [2]; without DTT, summary of data sets (Table 2), listed as merbromin): 47 M⁻¹ s⁻¹
spectral shift upon addition of DUSP5 PD protein (DUSP5 PD [3]; with 1 mM DTT): blunted
spectral shift upon addition of DUSP5 PD protein (DUSP5 PD [3]; without DTT): largest spectral shift
effect of DTT addition on compound aggregation (Nephelometry): little effect
inhibitory activity with DUSP5 in library screen (GST-DUSP5): showed inhibitory activity

N[C@@H](Cc1ccc(O)c(O)c1)C(=O)O [Levodopa]
inhibitory activity with DUSP5 in library screen (GST-DUSP5): showed inhibitory activity

Cyanocobalamin
inhibitory activity with DUSP5 in library screen (GST-DUSP5): showed inhibitory activity

CN(C)[C@@H]1C(O)=C(C(=O)NCNCCCC[C@H](N)C(=O)O)C(=O)[C@@]2(O)C(O)=C3C(=O)c4c(O)cccc4[C@@](C)(O)[C@H]3C[C@@H]12 [Lymecycline]
inhibitory activity with DUSP5 in library screen (GST-DUSP5): showed inhibitory activity

O=C1OC2(c3cc(Br)c(O)cc3Oc3cc(O)c(Br)cc32)c2ccccc21 [2’,7’-dibromofluorescein]
Inhibitor mechanism (irreversible inactivation) (DUSP5 PD [2]; with 1 mM DTT): single-step
kinact/KI (DUSP5 PD [2]; [10]): 0.84 ± 0.07 M⁻¹ s⁻¹
Inhibitor mechanism (irreversible inactivation) (DUSP5 PD [2]; without DTT): single-step
kinact/KI (DUSP5 PD [2]; [12]): 2.40 ± 0.48 M⁻¹ s⁻¹
spectral shift upon addition of DUSP5 PD protein (DUSP5 PD [3]; with 1 mM DTT): shifted slightly
spectral shift upon addition of DUSP5 PD protein (DUSP5 PD [3]; without DTT): shifted slightly

O=C(O)c1c(Cl)c(Cl)c(Cl)c(Cl)c1-c1c2cc(I)c(=O)c(I)c-2oc2c(I)c(O)c(I)cc12 [Rose Bengal, 4,5,6,7-tetrachloro-2’,4’,5’,7’-tetraiodofluorescein]
Kii, intercept inhibition constant (two Ki noncompetitive model, equation 7) (DUSP5 PD [4]; 15 min dark incubation): 2.25 ± 0.10 µM
Kii, intercept inhibition constant (two Ki noncompetitive model, equation 7) (DUSP5 PD [4]; 15 min light exposure): 0.55 ± 0.02 µM
steady-state inhibition mechanism (DUSP5 PD [4]; vs pNPP): noncompetitive inhibitor
Kd (DUSP5 PD [5]): 0.69 µM
Ki of LED-illuminated samples relative to samples incubated in the dark (DUSP5 PD [6]): about half
DUSP5 PD enzyme activity, oxygen-gassed vs other conditions (DUSP5 PD [7]): significantly lower activities
DUSP5 PD enzyme velocity, nitrogen-gassed vs compressed air or oxygen (DUSP5 PD [7]): significantly higher velocities

CC[N+](C)(CC)CCC[n+]1c(-c2ccccc2)c2cc(N)ccc2c2ccc(N)cc21.[I-].[I-] [Propidium iodide]
inhibitory activity with DUSP5 in library screen (GST-DUSP5): showed inhibitory activity

O.O=C1C(O)=C(O)C(=O)C(O)=C1O [Tetrahydroxy 1,4-quinone monohydrate]
inhibitory activity with DUSP5 in library screen (GST-DUSP5): showed inhibitory activity

O=C1OC2(c3ccc(O)cc3Oc3cc(O)ccc32)c2ccccc21 [Fluorescein]
IC50 (DUSP5 PD [8]): > 300 µM
IC50 (DUSP5 PD [8]; IC50 against DUSP5 PD activity, with 1 mM DTT, 30 min incubation, mean ± SD): > 300 µM
IC50 (DUSP5 PD [8]; IC50 against DUSP5 PD activity, with 1 mM DTT, 60 min incubation, mean ± SD): > 300 µM
IC50 (DUSP5 PD [8]; IC50 against DUSP5 PD activity, without DTT, 30 min incubation, mean ± SD): > 300 µM
IC50 (DUSP5 PD [8]; IC50 against DUSP5 PD activity, without DTT, 60 min incubation, mean ± SD): > 300 µM
inhibition of DUSP5 PD activity (DUSP5 PD [8]; concentrations up to 300 μM): did not inhibit
spectral shift upon addition of DUSP5 PD protein (DUSP5 PD [3]; with 1 mM DTT): no spectral differences
spectral shift upon addition of DUSP5 PD protein (DUSP5 PD [3]; without DTT): no spectral differences

COc1cc(NC(C)CCCN)c2ncccc2c1 (centres unmarked) [Primaquine diphosphate]
inhibitory activity with DUSP5 in library screen (GST-DUSP5): showed inhibitory activity

CN1CCC2(C)c3cc(O)ccc3N(C)C12.O=C(O)/C=C/C(=O)O (centres unmarked) [Eseroline fumarate salt]
inhibitory activity with DUSP5 in library screen (GST-DUSP5): showed inhibitory activity

O=C1OC2(c3ccccc31)c1cc(I)c(O)c(I)c1Oc1c2cc(I)c(O)c1I [Erythrosin B, 2’,4’,5’,7’-tetraiodofluorescein]
fold less effective than merbromin (time-dependent inhibition) (DUSP5 PD [2]; absence of DTT): roughly 10 fold
Inhibitor mechanism (irreversible inactivation) (DUSP5 PD [2]; with 1 mM DTT): single-step
kinact/KI (DUSP5 PD [2]; [10]): 4.13 ± 0.13 M⁻¹ s⁻¹
Inhibitor mechanism (irreversible inactivation) (DUSP5 PD [2]; without DTT): single-step
kinact/KI (DUSP5 PD [2]; [12]): 4.65 ± 0.71 M⁻¹ s⁻¹
steady-state inhibition mechanism (DUSP5 PD [9]): competitive inhibitor
spectral shift upon addition of DUSP5 PD protein (DUSP5 PD [3]; with 1 mM DTT): not diminished
spectral shift upon addition of DUSP5 PD protein (DUSP5 PD [3]; without DTT): spectrally shifted

Anthracin
inhibitory activity with DUSP5 in library screen (GST-DUSP5): showed inhibitory activity

O=C1OC2(c3cc(Cl)c(O)cc3Oc3cc(O)c(Cl)cc32)c2ccccc21 [2’,7’-dichlorofluorescein]
Inhibitor mechanism (irreversible inactivation) (DUSP5 PD [2]; with 1 mM DTT): single-step
kinact/KI (DUSP5 PD [2]; [10]): 0.14 ± 0.02 M⁻¹ s⁻¹
Inhibitor mechanism (irreversible inactivation) (DUSP5 PD [2]; without DTT): single-step
kinact/KI (DUSP5 PD [2]; [12]): 0.41 ± 0.06 M⁻¹ s⁻¹
spectral shift upon addition of DUSP5 PD protein (DUSP5 PD [3]; with 1 mM DTT): no spectral differences
spectral shift upon addition of DUSP5 PD protein (DUSP5 PD [3]; without DTT): no spectral differences
